Source: PubChem (NMMLSC)
Efflux pump inh: blocks antifungal efflux pumps in multiplex yeast assay | inhibition, % at 10 µM | AID 485275 | S. cerevisiae Candida pump triplex, Nile Red efflux | actives 0.44% (n = 330,000);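 active = plate passing quality check with inhibition over a set limit, or well fluorescence over plate mean plus 4 SD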;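 also: Nile Red retained in pooled yeast measured as flow cytometry median fluorescence; 0% = buffer negative control and 100% = Enniatin B positive control; higher means more Nile Red kept so more efflux inhibition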
MEKK2 mut-MEK5: signal of MEK5 binding to mutant human MEKK2 PB1 domain. actives 0.35% (n = 290,000). bead flow cytometry, Alexa488-MEK5 binding to MEKK2 mutant. percent response, % at 10 µM. AID 1530; in the data active = percent response above about 24%, passing the limit was not always enough
MEKK2 WT-MEK5: raises or lowers MEK5 binding to wildtype human MEKK2 PB1 domain. binding response (% of control), % at 10 µM. actives 1.1% (n = 290,000). bead flow cytometry, Alexa488-MEK5 binding to MEKK2 WT; actives lie on both sides. AID 1531; in the data active = binding response below about 67% or above about 130%
ABCG2 block: inhibitors of human ABCG2 transporter, ABCB1 counter-screen; Q9UNQ0; IgMXP3 cells, JC-1 efflux, flow cytometry; inhibition, % at 6.6 µM; actives 0.1% (n = 190,000); AID 1325;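 active = inhibition above 80%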;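 also: 0% = DMSO and 100% = nicardipine control wells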
Target sequence (Q9UNQ0 whole entry, looked up): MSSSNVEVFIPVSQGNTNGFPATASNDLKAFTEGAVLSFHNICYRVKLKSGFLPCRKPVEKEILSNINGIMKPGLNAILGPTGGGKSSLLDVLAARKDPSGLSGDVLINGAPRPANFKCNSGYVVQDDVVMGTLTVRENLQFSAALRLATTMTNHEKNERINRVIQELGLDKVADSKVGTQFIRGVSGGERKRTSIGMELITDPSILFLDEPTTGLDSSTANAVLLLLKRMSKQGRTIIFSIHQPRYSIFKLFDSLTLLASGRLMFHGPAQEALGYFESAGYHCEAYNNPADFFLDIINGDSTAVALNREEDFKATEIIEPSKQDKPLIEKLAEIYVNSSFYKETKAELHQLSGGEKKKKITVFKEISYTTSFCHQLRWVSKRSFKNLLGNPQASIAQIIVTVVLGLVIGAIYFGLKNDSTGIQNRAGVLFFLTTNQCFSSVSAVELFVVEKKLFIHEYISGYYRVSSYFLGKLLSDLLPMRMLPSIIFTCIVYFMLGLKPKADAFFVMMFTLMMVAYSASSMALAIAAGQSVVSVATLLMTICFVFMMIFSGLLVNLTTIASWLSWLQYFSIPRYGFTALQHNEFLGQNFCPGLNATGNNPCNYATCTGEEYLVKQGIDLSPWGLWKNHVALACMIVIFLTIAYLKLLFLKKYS
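Test system: IgMXP3 (ABCG2) plus far-red-tagged CCRF-Adr (ABCB1) cells / Amount: 3 million cells/mL in well / Reagent: JC-1 transporter substrate / Timing: 10 min compound exposure, 25 °C / Signal: flow cytometry, 530 nm JC-1 signal / Read-out: percent efflux inhibition, scaled nicardipine 100% to DMSO 0% / Benchmarks: nicardipine as high control, DMSO as low control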
ABCB1 inh: inhibitors of human ABCB1 transporter, ABCG2 counter-screen. P08183. CCRF-Adr cells, JC-1 efflux, flow cytometry. inhibition, % at 6.6 µM. actives 0.067% (n = 190,000). AID 1326; in the data active = inhibition above about 40%;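 also: 0% = vehicle and 100% = reference inhibitor; higher value means more JC-1 retained so stronger ABCB1 efflux block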
MEKK3 PB1 HTS: MEKK3-MEK5 PB1 interaction, increase or decrease; Q99759; bead-based flow cytometry, Alexa488-MEK5 binding to MEKK3; actives lie on both sides; 0 = blocked by unlabeled MEK5, 100 = vehicle; binding response (% of control), % at 10 µM; actives 1.4% (n = 290,000); AID 1529;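 active = binding response more than 3 SD above or below the average of its plate-row segment, actives on both sides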;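 also: Alexa488 bead fluorescence after subtracting the streptavidin-only scavenger bead signal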
Yeast cmpd fluor: flagged as fluorescent in efflux inhibitor counter-screen. S. cerevisiae AD/pABC3, compound fluorescence, flow cytometry. shares compounds with Efflux pump inh. fluorescence ratio to DMSO, % at 10 µM. actives 4% (n = 1,700);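 active = fluorescence ratio to DMSO above its plate's cutoff, the plate mean ratio plus 5 SD, cut at about 210% in these data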;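 also: unstained yeast with no Nile Red so the signal is compound autofluorescence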
Mdr1 pump inh: inhibitors of Candida albicans Mdr1 efflux pump. shares compounds with Efflux pump inh. S. cerevisiae AD/CaMDR1, Nile Red efflux, flow cytometry. inhibition, % at 10 µM. actives 1% (n = 1,700). AID 588518; in the data active = inhibition above about 26%;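 also: 0% = DMSO vehicle and 100% = reference inhibitor; higher means more Nile Red retained so more efflux inhibition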
CaCdr2 efflux inh: blocks the Candida albicans Cdr2 efflux pump in yeast; shares compounds with Efflux pump inh; S. cerevisiae AD/CaCDR2, Nile Red retention, flow cytometry; Nile Red retention ratio vs DMSO, % at 10 µM; actives 4% (n = 1,700); in the data active = Nile Red retention ratio vs DMSO above about 190%;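 also: higher ratio means more blocking of Cdr2 efflux of the dye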
CaCdr1 efflux inh: Candida Cdr1 efflux pump inhibition | shares compounds with Efflux pump inh | S. cerevisiae AD/CaCDR1, Nile Red efflux, flow cytometry | inhibition, % at 10 µM | actives 1% (n = 1,700);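 active = inhibition above the screen-wide mean plus twice its standard deviation, cut at about 32% in these data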
The depositor's hits bear a star; . = no result shown. Hits are enriched below; roughly 2.5% of the tested compounds scored in any of these assays.

SMILES | Efflux pump inh | MEKK2 mut-MEK5 | MEKK2 WT-MEK5 | ABCG2 block | ABCB1 inh | MEKK3 PB1 HTS | Yeast cmpd fluor | Mdr1 pump inh | CaCdr2 efflux inh | CaCdr1 efflux inh
COc1ccc(NC(=O)CN(C)C2CCCCC2)c([N+](=O)[O-])c1 | 0.1 | 0.0 | 99.0 | 6.1 | 1.3 | 122.0 | . | . | . | .
COc1ccccc1N(C(=O)CN1C(=O)c2ccccc2S1(=O)=O)C(C(=O)NCC1CCCO1)c1ccc(F)cc1 (centres undefined) | 1.9 | -1.0 | 96.0 | -2.8 | -1.3 | 98.0 | . | . | . | .
COC(=O)[C@H]1Cc2c([nH]c3ccccc23)[C@H](c2ccccc2)N1 | -0.3 | 11.0 | 107.0 | . | . | 109.0 | . | . | . | .
c1ccc(N/N=C2\CCCc3ccccc32)nc1 | 0.6 | 2.0 | 99.0 | 2.2 | 0.6 | 101.0 | . | . | . | .
O=C(O)C1Nc2c(O)cc(Cl)c([N+](=O)[O-])c2C2C=CCC12 (centres undefined) | -0.4 | -3.0 | 87.0 | -1.2 | -0.6 | 94.0 | . | . | . | .
O=C1N[C@@H](Cc2ccccc2)C(=O)N2[C@H]1C[C@]1([C@]34C[C@H]5C(=O)N[C@@H](Cc6ccccc6)C(=O)N5[C@H]3N(S(=O)(=O)c3ccccc3)c3ccccc34)c3ccccc3N(S(=O)(=O)c3ccccc3)[C@H]21 | 0.8* | . | . | . | . | . | 104.6 | 0.7 | 103.9 | 0.5
CCCOc1ccc(/C=N/NC(=O)CN2CCCCC2)cc1OCC | -0.1 | 3.0 | 105.0 | . | . | 105.0 | . | . | . | .
Cc1cc2cc(CN(Cc3nnnn3C3CCCCC3)CC3CCCO3)c(=O)[nH]c2cc1C (centres undefined) | 0.1 | 7.0 | 107.0 | 2.3 | 1.1 | 107.0 | . | . | . | .
COCCCNC(=O)c1cc(Sc2nnc(C)s2)nc2ccccc12 | -0.1 | -5.0 | 89.0 | . | . | 91.0 | . | . | . | .
Cc1ccc(NC2CCCN(C(=O)Cc3nonc3C)C2)cc1C (centres undefined) | 0.0 | -2.0 | 93.0 | . | . | 94.0 | . | . | . | .
COc1ccc([N+](=O)[O-])cc1NS(=O)(=O)c1cccc(C(=O)OC2CCOC2=O)c1 (centres undefined) | -0.4 | . | . | . | . | . | . | . | . | .
CCOc1ccc(C(=O)Nc2ccccc2C#N)cc1[N+](=O)[O-] | -0.3 | -2.0 | 92.0 | 10.4 | 0.5 | 98.0 | . | . | . | .
Cc1c(NC(=O)CSc2ccccc2Cl)c(=O)n(-c2ccccc2)n1C | -0.4 | -9.0 | 88.0 | -4.4 | -1.9 | 86.0 | . | . | . | .
CCN=C(NCC)SC1CC(=O)N(c2ccc(F)cc2)C1=O (centres undefined) | 0.2 | 6.0 | 108.0 | 2.7 | 0.3 | 112.0 | . | . | . | .
CCN(CC)CCNc1oc(-c2ccccc2)nc1S(=O)(=O)c1ccccc1 | -0.1 | . | . | . | . | . | . | . | . | .
Cc1cc(C)c(N(C(=O)CN2C(=O)c3ccccc3S2(=O)=O)C(C(=O)NCC2CCCO2)c2ccc(F)cc2)c(C)c1 (centres undefined) | 22.3* | -1.0 | 96.0 | 3.7 | 1.7 | 97.0 | 112.7 | -0.1 | 112.2 | 0.0
Nc1nonc1-n1nnc(C(=O)N/N=C/c2ccccc2Cl)c1COc1ccc(F)cc1 | 0.0 | 16.0 | 116.0 | . | . | 121.0 | 75.8 | 0.0 | 93.2 | -0.4
O=C(OCc1ccc([N+](=O)[O-])cc1)c1ccc(N2CCCC2)c([N+](=O)[O-])c1 | 0.0 | 17.0 | 99.0 | 42.3 | 0.8 | 103.0 | . | . | . | .
O=C(COc1ccc(Br)cc1)Nc1ccc(C(=O)Nc2ccccc2C(=O)O)cc1 | 1.2* | -4.0 | 96.0 | . | . | 98.0 | 101.8 | -0.3 | 88.8 | -0.2
